Test results published in ChEMBL document CHEMBL1122242, “Phenylenebis(oxy)bis[2,2-dimethylpentanoic acid]s: agents that elevate high-density lipoproteins” (1983).

Experiments:
Assay type in all cases: functional
Rattus norvegicus [1] = organism: Rattus norvegicus; assay: Hypolipidemic effects(liver weight) in male rats
Outline: (§1)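 Male rats, 10 per group, fed 7 days on chow with 10% fat (5.5% added peanut oil), 1.5% cholesterol and 0.1% cholic acid. Oral gavage on days 4-7 in 4% acacia, usually 50 mg/kg daily. Fasted overnight, killed day 8, atrial blood into EDTA. Plasma cholesterol, TG and HDL cholesterol (after MnCl2/heparin precipitation) by Autoanalyzer. % change vs controls, Student's t test.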

Rattus norvegicus [2] = assay: Hypolipidemic effects (low-density lipoprotein (LDL) cholesterol) in male rats; Compound was screening orally at 50 mg/Kg; outline: as §1
Rattus norvegicus [3] = organism: Rattus norvegicus; assay: Hypolipidemic effects(plasma TG) in male rats; outline: as §1
Rattus norvegicus [4] = organism: Rattus norvegicus; assay: Hypolipidemic effects(plasma cholesterol) in male rats; outline: as §1
Rattus norvegicus [5] = assay: Hypolipidemic effects (high-density lipoprotein (HDL) cholesterol) in male rats;Compound was screening orally at 50 mg/Kg; outline: as §1
Rattus norvegicus [6] = assay: Hypolipidemic effects (high-density lipoprotein (HDL) cholesterol) in male rats; Compound was screening orally at 50 mg/Kg; outline: as §1
Rattus norvegicus [7] = assay: Hypolipidemic effects (low-density lipoprotein (LDL) cholesterol) in male rats;Compound was screening orally at 50 mg/Kg; outline: as §1

CCCC(=O)c1cc(OCCCC(C)(C)C(=O)OC)ccc1OCCCC(C)(C)C(=O)OC
Change (Rattus norvegicus [1]): 34%
Change (Rattus norvegicus [2]): -52%
Change (Rattus norvegicus [3]): 0%
Change (Rattus norvegicus [4]): 39%
Change (Rattus norvegicus [5]): 1100%

CC(C)(CCCCCOc1cccc(OCCCCCC(C)(C)C(=O)O)c1)C(=O)O
Change (Rattus norvegicus [1]): 0%
Change (Rattus norvegicus [2]): -27%
Change (Rattus norvegicus [3]): 0%
Change (Rattus norvegicus [4]): -22%
Change (Rattus norvegicus [5]): 48%

Cc1ccccc1-c1cc(OCCCC(C)(C)C(=O)O)ccc1OCCCC(C)(C)C(=O)O
Change (Rattus norvegicus [1]): 22%
Change (Rattus norvegicus [2]): -52%
Change (Rattus norvegicus [3]): 55%
Change (Rattus norvegicus [4]): 0%
Change (Rattus norvegicus [6]): 628%

COC(=O)C(C)(C)CCCOc1ccc(Br)c(OCCCC(C)(C)C(=O)OC)c1
Change (Rattus norvegicus [1]): 5%
Change (Rattus norvegicus [2]): -52%
Change (Rattus norvegicus [3]): 0%
Change (Rattus norvegicus [4]): -47%
Change (Rattus norvegicus [6]): 26%

COC(=O)C(C)(C)CCCSc1ccc(Oc2ccc(SCCCC(C)(C)C(=O)OC)cc2)cc1
Change (Rattus norvegicus [1]): 4%
Change (Rattus norvegicus [7]): -31%
Change (Rattus norvegicus [3]): 0%
Change (Rattus norvegicus [4]): -29%
Change (Rattus norvegicus [6]): 0%

CC(C)(CCCOc1ccc(OCCCC(C)(C)C(=O)O)c(CO)c1)C(=O)O
Change (Rattus norvegicus [1]): 9%
Change (Rattus norvegicus [7]): 0%
Change (Rattus norvegicus [3]): 18%
Change (Rattus norvegicus [4]): 40%
Change (Rattus norvegicus [6]): 319%

CC(C)(CCOc1cccc(OCCC(C)(C)C(=O)O)c1)C(=O)O
Change (Rattus norvegicus [1]): 17%
Change (Rattus norvegicus [2]): -46%
Change (Rattus norvegicus [3]): 240%
Change (Rattus norvegicus [4]): -28%
Change (Rattus norvegicus [5]): 383%

CC(C)(CCOc1ccc(Sc2ccc(OCCC(C)(C)C(=O)O)cc2)cc1)C(=O)O
Change (Rattus norvegicus [1]): 0%
Change (Rattus norvegicus [3]): -32%
Change (Rattus norvegicus [4]): -25%
Change (Rattus norvegicus [5]): 46%

CC(C)(CCCOc1ccc(OCCCC(C)(C)C(=O)O)cc1)C(=O)O
Change (Rattus norvegicus [2]): -27%
Change (Rattus norvegicus [3]): 0%
Change (Rattus norvegicus [4]): -45%
Change (Rattus norvegicus [6]): 44%
Change (Rattus norvegicus [5]): 791%

COC(=O)C(C)(C)CCCSc1ccc(-c2ccc(SCCCC(C)(C)C(=O)OC)cc2)cc1
Change (Rattus norvegicus [1]): 14%
Change (Rattus norvegicus [2]): -39%
Change (Rattus norvegicus [3]): 60%
Change (Rattus norvegicus [4]): 0%
Change (Rattus norvegicus [6]): 245%

CC(C)(CCOc1ccc(OCCC(C)(C)C(=O)O)c(Cl)c1)C(=O)O
Change (Rattus norvegicus [1]): 13%
Change (Rattus norvegicus [3]): -32%
Change (Rattus norvegicus [4]): -62%
Change (Rattus norvegicus [5]): 348%

CC(C)(CCCOc1cc(Cl)c(OCCCC(C)(C)C(=O)O)cc1Cl)C(=O)O
Change (Rattus norvegicus [1]): 41%
Change (Rattus norvegicus [3]): 35%
Change (Rattus norvegicus [4]): -55%
Change (Rattus norvegicus [5]): 384%

COC(=O)C(C)(C)CCCCCOc1ccccc1OCCCCCC(C)(C)C(=O)OC
Change (Rattus norvegicus [1]): 11%
Change (Rattus norvegicus [2]): -19%
Change (Rattus norvegicus [3]): 140%
Change (Rattus norvegicus [4]): 0%
Change (Rattus norvegicus [6]): 276%

Cc1cc(SCCCC(C)(C)C(=O)O)c(C)cc1OCCCC(C)(C)C(=O)O
Change (Rattus norvegicus [1]): 14%
Change (Rattus norvegicus [2]): -35%
Change (Rattus norvegicus [3]): 0%
Change (Rattus norvegicus [4]): -20%
Change (Rattus norvegicus [6]): 220%

COC(=O)C(C)(C)CCCOc1cc(OC)c(OCCCC(C)(C)C(=O)OC)cc1OC
Change (Rattus norvegicus [1]): 0%
Change (Rattus norvegicus [3]): 0%
Change (Rattus norvegicus [4]): -33%
Change (Rattus norvegicus [5]): 39%

COC(=O)C(C)(C)CCCOc1ccc(OCCCC(C)(C)C(=O)OC)c(/C=N/NC(N)=O)c1
Change (Rattus norvegicus [1]): 4%
Change (Rattus norvegicus [2]): -33%
Change (Rattus norvegicus [3]): 0%
Change (Rattus norvegicus [4]): -28%
Change (Rattus norvegicus [5]): 0%

CC(C)(CCCOc1ccc(OCCCC(C)(C)C(=O)O)c(Cc2ccccc2)c1)C(=O)O
Change (Rattus norvegicus [1]): 14%
Change (Rattus norvegicus [2]): -71%
Change (Rattus norvegicus [3]): 0%
Change (Rattus norvegicus [4]): -44%
Change (Rattus norvegicus [6]): 389%

CC(C)(CCCOc1ccc([S+]([O-])CCCC(C)(C)C(=O)O)cc1)C(=O)O (centres undefined)
Change (Rattus norvegicus [1]): 19%
Change (Rattus norvegicus [2]): -31%
Change (Rattus norvegicus [3]): 16%
Change (Rattus norvegicus [4]): -33%
Change (Rattus norvegicus [6]): 289%

COC(=O)C(C)(C)CCCOc1ccc(OCCCC(C)(C)C(=O)OC)c(C(C)(C)C)c1
Change (Rattus norvegicus [1]): 11%
Change (Rattus norvegicus [2]): -41%
Change (Rattus norvegicus [3]): 0%
Change (Rattus norvegicus [4]): -34%
Change (Rattus norvegicus [6]): 171%

COC(=O)C(C)(C)CCCOc1ccc(OCCCC(C)(C)C(=O)OC)c(OC)c1
Change (Rattus norvegicus [1]): 30%
Change (Rattus norvegicus [2]): -31%
Change (Rattus norvegicus [3]): 0%
Change (Rattus norvegicus [4]): -26%
Change (Rattus norvegicus [5]): 566%

COC(=O)c1cc(OCCCC(C)(C)C(=O)OC)cc(OCCCC(C)(C)C(=O)OC)c1
Change (Rattus norvegicus [1]): 0%
Change (Rattus norvegicus [2]): 0%
Change (Rattus norvegicus [3]): 0%
Change (Rattus norvegicus [4]): 0%
Change (Rattus norvegicus [6]): 0%

CCC(=O)c1cc(OCCCC(C)(C)C(=O)OC)ccc1OCCCC(C)(C)C(=O)OC
Change (Rattus norvegicus [1]): 40%
Change (Rattus norvegicus [2]): -57%
Change (Rattus norvegicus [3]): 0%
Change (Rattus norvegicus [4]): 0%
Change (Rattus norvegicus [5]): 723%

COC(=O)C(C)(C)CCCSc1ccc(Cl)c(SCCCC(C)(C)C(=O)OC)c1
Change (Rattus norvegicus [1]): 0%
Change (Rattus norvegicus [2]): -52%
Change (Rattus norvegicus [3]): 0%
Change (Rattus norvegicus [4]): -53%
Change (Rattus norvegicus [6]): 56%

CC(C)(CCCCOc1cccc(OCCCCC(C)(C)C(=O)O)c1)C(=O)O
Change (Rattus norvegicus [1]): 18%
Change (Rattus norvegicus [2]): -52%
Change (Rattus norvegicus [3]): 41%
Change (Rattus norvegicus [4]): -37%
Change (Rattus norvegicus [5]): 317%

CCOC(=O)C(C)(C)CCCCCCOc1ccc(OCCCCCCC(C)(C)C(=O)OCC)cc1
Change (Rattus norvegicus [1]): 0%
Change (Rattus norvegicus [2]): -29%
Change (Rattus norvegicus [3]): 0%
Change (Rattus norvegicus [4]): -26%
Change (Rattus norvegicus [6]): 0%

COC(=O)C(C)(C)CCCOc1ccc(-c2ccccc2)c(OCCCC(C)(C)C(=O)OC)c1
Change (Rattus norvegicus [1]): 6%
Change (Rattus norvegicus [2]): -25%
Change (Rattus norvegicus [3]): 0%
Change (Rattus norvegicus [4]): 0%
Change (Rattus norvegicus [5]): 40%

CC(C)(CCOc1ccc(OCCC(C)(C)C(=O)O)cc1)C(=O)O
Change (Rattus norvegicus [1]): 40%
Change (Rattus norvegicus [3]): 0%
Change (Rattus norvegicus [4]): -33%
Change (Rattus norvegicus [5]): 370%

CC(C)(CCCOc1ccc(OCCCC(C)(C)C(=O)O)c(C(F)(F)F)c1)C(=O)O
Change (Rattus norvegicus [1]): 39%
Change (Rattus norvegicus [2]): -45%
Change (Rattus norvegicus [3]): 0%
Change (Rattus norvegicus [4]): 0%
Change (Rattus norvegicus [6]): 674%

COC(=O)C(C)(C)CCCOc1cccc(OCCCC(C)(C)C(=O)OC)c1C(C)=O
Change (Rattus norvegicus [1]): 0%
Change (Rattus norvegicus [7]): -40%
Change (Rattus norvegicus [3]): 0%
Change (Rattus norvegicus [4]): -38%
Change (Rattus norvegicus [6]): 0%

COC(=O)C(C)(C)CCCOc1ccc(OCCCC(C)(C)C(=O)OC)c(Br)c1
Change (Rattus norvegicus [1]): 30%
Change (Rattus norvegicus [3]): -39%
Change (Rattus norvegicus [4]): -45%
Change (Rattus norvegicus [5]): 728%

CCCCCc1cc(OCCCC(C)(C)C(=O)OC)cc(OCCCC(C)(C)C(=O)OC)c1
Change (Rattus norvegicus [1]): 8%
Change (Rattus norvegicus [2]): -67%
Change (Rattus norvegicus [3]): -32%
Change (Rattus norvegicus [4]): -57%
Change (Rattus norvegicus [6]): 47%

CC(C)(CCCOc1ccc(OCCCC(C)(C)C(=O)O)c(C(=O)O)c1)C(=O)O
Change (Rattus norvegicus [1]): 0%
Change (Rattus norvegicus [2]): -17%
Change (Rattus norvegicus [3]): 0%
Change (Rattus norvegicus [4]): 0%
Change (Rattus norvegicus [5]): 0%

COC(=O)C(C)(C)CCCOc1ccc(C)c(OCCCC(C)(C)C(=O)OC)c1
Change (Rattus norvegicus [1]): 4%
Change (Rattus norvegicus [2]): -64%
Change (Rattus norvegicus [3]): 0%
Change (Rattus norvegicus [4]): -55%
Change (Rattus norvegicus [6]): 38%

Cc1ccc(-c2cc(OCCCC(C)(C)C(=O)O)ccc2OCCCC(C)(C)C(=O)O)cc1
Change (Rattus norvegicus [1]): 0%
Change (Rattus norvegicus [7]): -42%
Change (Rattus norvegicus [3]): -27%
Change (Rattus norvegicus [4]): -32%
Change (Rattus norvegicus [6]): 66%
